Only some compounds are listed: those with a hit (about 3.4% of all), similar ones and a draw of the others.
MEKK2wt PB1 HTS: raises or lowers MEK5 binding to wildtype human MEKK2 PB1 domain; Q9Y2U5; AID 1531; binding response (% of control), % at 10 µM; 1.1% of 290,000 active; bead flow cytometry, Alexa488-MEK5 binding to MEKK2 WT; actives lie on both sides; in the data active = binding response below about 67% or above about 130%
IMP-1 inh: blocks Pseudomonas aeruginosa IMP-1 metallo-beta-lactamase; AID 1556; purified IMP-1, nitrocefin hydrolysis, epi-absorbance fluorescence; inhibition, % at 5.6 µM; 0.45% of 290,000 active;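 active = inhibition above the mean plus 3 SD of all compounds in the same screening run, cut at about 4.5% in these data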;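 note: 0% = IMP-1 with DMSO and 100% = DMSO wells lacking enzyme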
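System: purified IMP-1; amount: IMP-1 0.2 nM before substrate addition; compound: single dose, 5.6 µM; times: 25 °C, 15 min preincubation, 25 min reaction; signal: Epi-absorbance via hydrolysed-nitrocefin quenching of white-plate fluorescence, 480/530 nm, EDTA stop; benchmarks: DMSO with and without IMP-1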
MEKK2mut PB1 HTS: signal of MEK5 binding to mutant human MEKK2 PB1 domain. bead flow cytometry, Alexa488-MEK5 binding to MEKK2 mutant. AID 1530. percent response, % at 10 µM. 0.35% of 290,000 active; in the data active = percent response above about 24%, passing the limit was not always enough
VIM-2 inhibitor: inhibitors of Pseudomonas aeruginosa VIM-2 metallo-beta-lactamase; AID 1527; 0.89% of 290,000 active; inhibition, % at 5.6 µM; purified VIM-2, nitrocefin hydrolysis, epi-absorbance fluorescence;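 active = inhibition above the mean of all tested compounds plus 3 SD, cutoff set per screening run, cut at about 7.5% in these data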;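 note: red hydrolysis product quenches plate fluorescence so inhibitors raise well fluorescence; 0% = enzyme with DMSO and 100% = DMSO without enzyme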
MEKK3 PB1 HTS: modulators (inhibitors or enhancers) of MEK5 binding to human MEKK3 PB1 domain | 1.4% of 290,000 active | binding response (% of control), % at 10 µM | bead-based flow cytometry, Alexa488-MEK5 binding to MEKK3; actives lie on both sides; 0 = blocked by unlabeled MEK5, 100 = vehicle;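 active = binding response more than 3 SD above or below the average of its plate-row segment, actives on both sides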;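 note: Alexa488 bead fluorescence after subtracting the streptavidin-only scavenger bead signal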
Target sequence (Q99759 whole entry, looked up, the tested form may be a part): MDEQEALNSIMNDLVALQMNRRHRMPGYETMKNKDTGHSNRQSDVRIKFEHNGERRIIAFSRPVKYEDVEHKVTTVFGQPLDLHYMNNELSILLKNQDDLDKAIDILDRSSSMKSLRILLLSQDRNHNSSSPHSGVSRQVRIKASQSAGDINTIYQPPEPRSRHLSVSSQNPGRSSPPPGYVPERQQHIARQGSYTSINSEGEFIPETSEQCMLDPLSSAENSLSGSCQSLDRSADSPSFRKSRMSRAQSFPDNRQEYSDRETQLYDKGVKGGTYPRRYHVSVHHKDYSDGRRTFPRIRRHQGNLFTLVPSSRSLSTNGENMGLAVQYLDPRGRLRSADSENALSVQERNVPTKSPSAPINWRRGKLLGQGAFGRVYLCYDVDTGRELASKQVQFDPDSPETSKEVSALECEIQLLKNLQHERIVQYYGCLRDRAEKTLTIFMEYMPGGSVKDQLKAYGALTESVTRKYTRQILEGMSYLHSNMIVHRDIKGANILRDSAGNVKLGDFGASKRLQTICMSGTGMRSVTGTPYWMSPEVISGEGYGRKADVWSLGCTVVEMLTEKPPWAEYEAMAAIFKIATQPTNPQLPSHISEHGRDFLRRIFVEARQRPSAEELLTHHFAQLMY
* = called active by the depositor; . = no result shown; [ ] = another dose, or the depositor's remark.

SMILES	MEKK2wt PB1 HTS	IMP-1 inh	MEKK2mut PB1 HTS	VIM-2 inhibitor	MEKK3 PB1 HTS
O=C(CSc1cccc2cccnc12)OCC(=O)c1ccc(Br)cc1	100	5.3*	0	0	101
O=C1c2ccccc2S(=O)(=O)N1CC(O)COc1ccc(Br)cc1 (stereo not drawn)	94	5.3*	0	0	102
Cc1[nH]c2ccccc2c1/C=N/NC(=O)CNC(=O)c1cccs1	102	-3	6	-4	103
Cc1cccc(N2CCN(C(=O)CN3C(=O)NC(C)(C)C3=O)CC2)c1C	97	-2	-19	1	89
COc1ccc(Sc2nc(-c3ccccn3)ncc2OC)cc1	102	-6	1	7.9*	112
N#Cc1cc2cc3c(cc2nc1N1CCOCC1)OCO3	109	4.5*	2	-1	105
CCCCCNCc1ccc(Cl)cc1	103	-4	0	-1	100
O=C(COc1ccc2c3c(c(=O)oc2c1)CCC3)N1CCN(c2ccc(F)cc2)CC1	100	-2	2	9.1*	103
CCOC(=O)c1cc2occc2n1Cc1ccc(F)cc1	104	24*	1	-3	100
Cc1cc(=O)oc2c3c(cc(OCC(=O)NCc4ccccc4)c12)OC(C)(C)CC3	96	-2	3	-3	101
COc1ccc(C(C)=O)cc1CC(=O)NCCCn1ccnc1	100	4.8*	-2	-2	102
Cc1ccc(NC2c3ccccc3C(=O)N2c2cccnc2)cc1 (stereo not drawn)	109	-5	24	-2	127
O=[N+]([O-])c1cc(Cl)ccc1NCCNc1ncc(C(F)(F)F)cc1Cl	94	-3	-15	-3	86
CCCc1[nH][nH]c(=O)c1C(c1ccc(Br)cc1)C(C#N)C#N (stereo not drawn)	94	-2	-3	8.8*	96
NC(=O)C1CCN(C(=O)COc2ccc3c4c(c(=O)oc3c2)CCCC4)CC1	95	0	-4	11*	94
Cc1cc(C)nc(N2C(=O)CC(C(C)c3ccccc3)C2=O)n1 (stereo not drawn)	103	9.3*	4	-1	103
CN1CCN(c2ccc(Cl)cc2NC(=O)c2cccc(S(=O)(=O)N(C)C)c2)CC1	126	-1	19	1	105
CCNCCNC(=O)c1c(O)c2cccc3c2n(c1=O)CCC3	100	-2	4	8.5*	96
O=C(CCSCc1cccc(Cl)c1)NCCc1ccc(Cl)cc1	111	-3	16	-1	104
O=C(CSCc1ccccc1)N1CCN(c2cccc(C(F)(F)F)c2)CC1	106	-2	13	-1	104
O=C1CSC(=S)N1Cc1cccnc1	-3.0*	0	5	1	88
O=C(Cn1cnc2c(nnn2Cc2ccccc2F)c1=O)OCc1ccccc1	.	-3	.	-1	.
CC(C)Nc1nc(Cl)nc(N(C#N)CN2C(=O)c3ccccc3S2(=O)=O)n1	94	6.9*	-5	4	99
O=C1C2CCCN2c2ccc(S(=O)(=O)N3CCOCC3)cc2N1Cc1cccc(C(F)(F)F)c1 (stereo not drawn)	-8.0*	-3	0	-2	98
Nc1n[nH]c2cc(=O)n(-c3ccc(Cl)cc3)nc12	81	-2	-6	-4	80
SMILES	MEKK2wt PB1 HTS	IMP-1 inh	MEKK2mut PB1 HTS	VIM-2 inhibitor	MEKK3 PB1 HTS
CCCn1cc(CN2CCC(C(=O)Nc3cccc(-c4cscn4)c3)CC2)c(C)n1	107	-1	-7	2	93
CCc1ccc(NC(=O)C2=CC(c3ccc(OC)cc3)=NS(=O)(=O)N2C)cc1	93	-1	-2	0	102
Cc1ccc(-c2csc3nc4c5ccccc5c(NCCCN(C)C)nn4c(=O)c23)cc1	195*	-3	65*	3	107
Cc1cc(=O)oc2cc(OCC(=O)NCCCN3CCOCC3)ccc12	103	0	7	3	101
COc1cc(-c2cc(=O)c3ccccc3o2)ccc1O	97	-2	-3	9.5*	108
CCCS(=O)(=O)N1CCCC(C(=O)NCCCN2CCN(c3ccc(F)cc3)CC2)C1 (stereo not drawn)	110	5.4*	6	-1	102
Cc1ccc(C)c(OCC(O)CN2CCC(CN3C(=O)c4cccc5cccc(c45)C3=O)CC2)c1 (stereo not drawn)	162*	0	6	2	112
CCCN(CCC)c1ccc(/C=C/c2ccc3cc(OCC)ccc3n2)cc1	.	-1	51*	-1	86

Screening data from PubChem BioAssay.
